According to ChEMBL document CHEMBL3272285, “A potential amphetamine antagonist, adamantanamine derivative of fluphenazine” (J Med Chem, 1976):

Key:
[1] = tested on: Rattus norvegicus; test: Inhibition of d-amphetamine-induced increase spontaneous locomotor activity in Sprague-Dawley rat at 70 mg/kg, sc on day 1, drug administered prior to 2 mg/kg d-amphetamine challenge on 1,2,4 and 7th day relative to control; format: functional; parameters: scale not given: the % may be the effect or the level left
How it was run: (§1)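 After the initial drug injections, with a sesame oil vehicle group as control, rats got 2 mg/kg d-amphetamine in saline on days 1, 2, 4 and 7. Motor activity was recorded with an electronic motility meter for 30 min immediately after each amphetamine dose, at the same time of day. Counts are expressed as % of the vehicle control group.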

[2] = tested on: Rattus norvegicus; test: Toxicity in Sprague-Dawley rat assessed as shock avoidance response at 70 mg/kg, sc on day 4 relative to d-amphetamine; format: organism-based; parameters: dose 70 mg/kg, route subcutaneous; conditions: in vivo
[3] = tested on: Rattus norvegicus; test: Toxicity in Sprague-Dawley rat assessed as spontaneous locomotor activity at 70 mg/kg, sc on day 1 relative to control; format: organism-based; parameters: dose 70 mg/kg, route subcutaneous; conditions: in vivo
[4] = tested on: Rattus norvegicus; test: Toxicity in Sprague-Dawley rat assessed as shock avoidance response at 70 mg/kg, sc on day 1 relative to d-amphetamine; format: organism-based; parameters: dose 70 mg/kg, route subcutaneous; conditions: in vivo
[5] = tested on: Rattus norvegicus; test: Inhibition of d-amphetamine-induced increase spontaneous locomotor activity in Sprague-Dawley rat at 70 mg/kg, sc on day 4, drug administered prior to 2 mg/kg d-amphetamine challenge on 1,2,4 and 7th day relative to control; format: functional; parameters: scale not given: the % may be the effect or the level left; how it was run: as §1
[6] = tested on: Rattus norvegicus; test: Toxicity in Sprague-Dawley rat assessed as shock avoidance response at 70 mg/kg, sc on day 7 relative to d-amphetamine; format: organism-based; parameters: dose 70 mg/kg, route subcutaneous; conditions: in vivo
[7] = tested on: Rattus norvegicus; test: Inhibition of d-amphetamine-induced increase shock avoidance response in Sprague-Dawley rat at 70 mg/kg, sc on day 1, drug administered prior to 2 mg/kg d-amphetamine challenge on 1,2,4 and 7th day relative to control; format: functional; parameters: scale not given: the % may be the effect or the level left
How it was run: (§2)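 Rats were pretreated sc with 0.1 mmol of the dihydrochloride 1, 2, 4 or 7 days before 2 mg/kg d-amphetamine sulfate, in groups of five. Each was placed in a shuttle box 30 min after amphetamine and ran one session. Light and tone came on a variable interval 60-s schedule, with shock 5 s later; a trial ended without response 30 s after shock onset. Avoidances over 50 trials were scored as % of an amphetamine-only control group.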

[8] = tested on: Rattus norvegicus; test: Toxicity in Sprague-Dawley rat assessed as spontaneous locomotor activity at 70 mg/kg, sc on day 2 relative to control; format: organism-based; parameters: dose 70 mg/kg, route subcutaneous; conditions: in vivo
[9] = tested on: Rattus norvegicus; test: Toxicity in Sprague-Dawley rat assessed as spontaneous locomotor activity at 70 mg/kg, sc on day 4 relative to control; format: organism-based; parameters: dose 70 mg/kg, route subcutaneous; conditions: in vivo
[10] = tested on: Rattus norvegicus; test: Inhibition of d-amphetamine-induced increase spontaneous locomotor activity in Sprague-Dawley rat at 70 mg/kg, sc on day 7, drug administered prior to 2 mg/kg d-amphetamine challenge on 1,2,4 and 7th day relative to control; format: functional; parameters: scale not given: the % may be the effect or the level left; how it was run: as §1
[11] = tested on: Rattus norvegicus; test: Inhibition of d-amphetamine-induced increase shock avoidance response in Sprague-Dawley rat at 70 mg/kg, sc on day 7, drug administered prior to 2 mg/kg d-amphetamine challenge on 1,2,4 and 7th day relative to control; format: functional; parameters: scale not given: the % may be the effect or the level left; how it was run: as §2
[12] = tested on: Rattus norvegicus; test: Inhibition of d-amphetamine-induced increase shock avoidance response in Sprague-Dawley rat at 70 mg/kg, sc on day 2, drug administered prior to 2 mg/kg d-amphetamine challenge on 1,2,4 and 7th day relative to control; format: functional; parameters: scale not given: the % may be the effect or the level left; how it was run: as §2
[13] = tested on: Rattus norvegicus; test: Toxicity in Sprague-Dawley rat assessed as sedation effect at 70 mg/kg, sc for 2 days; format: organism-based; parameters: dose 70 mg/kg, route subcutaneous; conditions: in vivo, 48 h
[14] = tested on: Rattus norvegicus; test: Inhibition of d-amphetamine-induced increase spontaneous locomotor activity in Sprague-Dawley rat at 70 mg/kg, sc on day 2, drug administered prior to 2 mg/kg d-amphetamine challenge on 1,2,4 and 7th day relative to control; format: functional; parameters: scale not given: the % may be the effect or the level left; how it was run: as §1
[15] = tested on: Rattus norvegicus; test: Inhibition of d-amphetamine-induced increase shock avoidance response in Sprague-Dawley rat at 70 mg/kg, sc on day 4, drug administered prior to 2 mg/kg d-amphetamine challenge on 1,2,4 and 7th day relative to control; format: functional; parameters: scale not given: the % may be the effect or the level left; how it was run: as §2
[16] = tested on: Rattus norvegicus; test: Toxicity in Sprague-Dawley rat assessed as spontaneous locomotor activity at 70 mg/kg, sc on day 7 relative to control; format: organism-based; parameters: dose 70 mg/kg, route subcutaneous; conditions: in vivo
[17] = tested on: Rattus norvegicus; test: Toxicity in Sprague-Dawley rat assessed as shock avoidance response at 70 mg/kg, sc on day 2 relative to d-amphetamine; format: organism-based; parameters: dose 70 mg/kg, route subcutaneous; conditions: in vivo

Compound: Cl.O=C(NC12CC3CC(CC(C3)C1)C2)OCCN1CCN(CCCN2c3ccccc3Sc3ccc(C(F)(F)F)cc32)CC1
- Activity [1]: 55.7%
- Activity [2]: 90.9%
- Activity [3]: 52.8%
- Activity [4]: 71.5%
- Activity [5]: 71.2%
- Activity [6]: 72%
- Activity [7]: 16.7%
- Activity [8]: 47.8%
- Activity [9]: 29.6%
- Activity [10]: 101.2%
- Activity [11]: 92.5%
- Activity [12]: 47%
- Activity [13]: Toxic
- Activity [14]: 51.9%
- Activity [15]: 61.8%
- Activity [16]: 26.6%
- Activity [17]: 82.2%
